Assay results published in ChEMBL document CHEMBL4382192, “Discovery of a potent dual ALK and EGFR T790M inhibitor” (Eur J Med Chem, 2017).

What was measured:
[1] = tested on: Tyrosine-protein kinase ABL1 (Homo sapiens), P00519 [F317I]; test: Binding affinity to human non-phosphorylated ABL1 F317I mutant (S229 to K512 residues) expressed in mammalian expression system assessed as residual binding level at 1 uM by Kinomescan method relative to control
Method in brief: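 Kinome-wide selectivity panel run by the KINOMEscan method, with the test compound at a single concentration of 1 μM. Wild-type and mutant kinases were profiled in the same screen.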

[2] = molecular target: Bone morphogenetic protein receptor type-2 (Homo sapiens) (UniProt Q13873); test: Binding affinity to wild-type human partial length BMPR2 (R179 to Q526 residues) expressed in mammalian expression system assessed as residual binding level at 1 uM by Kinomescan method relative to control
[3] = molecular target: Macrophage colony-stimulating factor 1 receptor (Homo sapiens) (UniProt P07333); test: Binding affinity to wild-type human partial length autoinhibited CSF1R (Y538 to S939 residues) expressed in mammalian expression system assessed as residual binding level at 1 uM by Kinomescan method relative to control
[4] = molecular target: Ephrin type-A receptor 3 (Homo sapiens) (UniProt P29320); test: Binding affinity to wild-type human partial length EPHA3 (D604 to K889 residues) expressed in bacterial expression system assessed as residual binding level at 1 uM by Kinomescan method relative to control
[5] = molecular target: Cyclin-G-associated kinase (Homo sapiens) (UniProt O14976); test: Binding affinity to wild-type human partial length GAK (G13 to Y338 residues) expressed in bacterial expression system assessed as residual binding level at 1 uM by Kinomescan method relative to control
[6] = molecular target: Serine/threonine-protein kinase MAK (Homo sapiens) (UniProt P20794); test: Binding affinity to wild-type human partial length MAK (M1 to P314 residues) expressed in bacterial expression system assessed as residual binding level at 1 uM by Kinomescan method relative to control
[7] = molecular target: Mitogen-activated protein kinase kinase kinase 2 (Homo sapiens) (UniProt Q9Y2U5); test: Binding affinity to wild-type human partial length MAP3K2 (S315 to H619 residues) expressed in mammalian expression system assessed as residual binding level at 1 uM by Kinomescan method relative to control
[8] = molecular target: Serine/threonine-protein kinase MARK1 (Homo sapiens) (UniProt Q9P0L2); test: Binding affinity to wild-type human partial length MARK1 (Q30 to T341 residues) expressed in bacterial expression system assessed as residual binding level at 1 uM by Kinomescan method relative to control
[9] = molecular target: Cyclin-dependent kinase 14 (Homo sapiens) (UniProt O94921); test: Binding affinity to wild-type human full length PFTK1 (M1 to H451 residues) expressed in bacterial expression system assessed as residual binding level at 1 uM by Kinomescan method relative to control
Method in brief: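 Single-point kinome-wide KINOMEscan binding panel, test compound at 1 μM, run by the provider's standard protocol.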

[10] = molecular target: Phosphatidylinositol 4,5-bisphosphate 3-kinase catalytic subunit beta isoform (Homo sapiens) (UniProt P42338); test: Binding affinity to wild-type human partial length PIK3CB (P118 to S1070 residues) expressed in mammalian expression system assessed as residual binding level at 1 uM by Kinomescan method relative to control
[11] = molecular target: Phosphatidylinositol 4,5-bisphosphate 3-kinase catalytic subunit gamma isoform (Homo sapiens) (UniProt P48736); test: Binding affinity to wild-type human partial length PIK3CG (S144 to A1102 residues) expressed in mammalian expression system assessed as residual binding level at 1 uM by Kinomescan method relative to control
[12] = molecular target: Protein kinase C iota type (Homo sapiens) (UniProt P41743); test: Binding affinity to wild-type human partial length PRKCI (H215 to V587 residues) expressed in mammalian expression system assessed as residual binding level at 1 uM by Kinomescan method relative to control
[13] = molecular target: Interferon-induced, double-stranded RNA-activated protein kinase (Homo sapiens) (UniProt P19525); test: Binding affinity to wild-type human partial length PRKR (F247 to C551 residues) expressed in bacterial expression system assessed as residual binding level at 1 uM by Kinomescan method relative to control
[14] = molecular target: Ribosomal protein S6 kinase alpha-4 (Homo sapiens) (UniProt O75676); test: Binding affinity to wild-type human partial length C-terminal RPS6KA4 kinase domain 2 (M375 to T705 residues) expressed in mammalian expression system assessed as residual binding level at 1 uM by Kinomescan method relative to control
[15] = molecular target: Ribosomal protein S6 kinase alpha-3 (Homo sapiens) (UniProt P51812); test: Binding affinity to wild-type human partial length N-terminal RSK2 kinase domain 1 (M1 to D394 residues) expressed in mammalian expression system assessed as residual binding level at 1 uM by Kinomescan method relative to control
[16] = molecular target: Serine/threonine-protein kinase WNK1 (Homo sapiens) (UniProt Q9H4A3); test: Binding affinity to wild-type human partial length WNK1 (Q194 to A490 residues) expressed in mammalian expression system assessed as residual binding level at 1 uM by Kinomescan method relative to control
[17] = molecular target: Serine/threonine-protein kinase WNK2 (Homo sapiens) (UniProt Q9Y3S1); test: Binding affinity to wild-type human partial length WNK2 (V47 to D482 residues) expressed in mammalian expression system assessed as residual binding level at 1 uM by Kinomescan method relative to control

Chain of Serine/threonine-protein kinase MAK (Homo sapiens) (P20794 whole entry, the tested form may be a part): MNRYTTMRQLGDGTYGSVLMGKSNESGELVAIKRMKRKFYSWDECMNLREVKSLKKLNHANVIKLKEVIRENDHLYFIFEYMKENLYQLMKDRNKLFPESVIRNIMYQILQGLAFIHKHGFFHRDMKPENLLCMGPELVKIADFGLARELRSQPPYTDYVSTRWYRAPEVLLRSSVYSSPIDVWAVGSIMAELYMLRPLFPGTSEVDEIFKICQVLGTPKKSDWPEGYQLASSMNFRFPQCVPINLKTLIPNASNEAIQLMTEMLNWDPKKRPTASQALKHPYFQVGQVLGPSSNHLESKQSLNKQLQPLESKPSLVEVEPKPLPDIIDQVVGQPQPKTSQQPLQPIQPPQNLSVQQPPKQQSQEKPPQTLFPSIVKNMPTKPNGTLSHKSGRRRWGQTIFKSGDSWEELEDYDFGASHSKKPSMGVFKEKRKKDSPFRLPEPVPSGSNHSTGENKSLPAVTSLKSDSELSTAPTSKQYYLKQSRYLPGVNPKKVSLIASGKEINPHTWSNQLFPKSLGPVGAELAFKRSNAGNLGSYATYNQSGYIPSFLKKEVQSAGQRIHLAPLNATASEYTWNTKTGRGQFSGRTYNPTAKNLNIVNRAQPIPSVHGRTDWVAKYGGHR
Chain of Cyclin-dependent kinase 14 (Homo sapiens) (O94921 whole entry, the tested form may be a part): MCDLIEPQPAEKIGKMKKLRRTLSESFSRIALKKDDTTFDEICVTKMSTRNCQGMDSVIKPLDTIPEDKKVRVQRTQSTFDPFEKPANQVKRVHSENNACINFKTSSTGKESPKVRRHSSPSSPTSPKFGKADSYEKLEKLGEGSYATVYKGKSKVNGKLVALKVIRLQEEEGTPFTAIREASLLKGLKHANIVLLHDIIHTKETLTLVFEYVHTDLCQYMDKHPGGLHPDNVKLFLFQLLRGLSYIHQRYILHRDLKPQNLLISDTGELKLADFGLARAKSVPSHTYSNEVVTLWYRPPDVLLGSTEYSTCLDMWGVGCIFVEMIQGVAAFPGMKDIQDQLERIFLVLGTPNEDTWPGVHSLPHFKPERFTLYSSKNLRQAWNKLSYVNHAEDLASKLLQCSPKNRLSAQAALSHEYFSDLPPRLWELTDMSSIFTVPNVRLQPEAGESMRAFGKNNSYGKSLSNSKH
Chain of Serine/threonine-protein kinase WNK1 (Homo sapiens) (Q9H4A3 whole entry, looked up, the tested form may be a part): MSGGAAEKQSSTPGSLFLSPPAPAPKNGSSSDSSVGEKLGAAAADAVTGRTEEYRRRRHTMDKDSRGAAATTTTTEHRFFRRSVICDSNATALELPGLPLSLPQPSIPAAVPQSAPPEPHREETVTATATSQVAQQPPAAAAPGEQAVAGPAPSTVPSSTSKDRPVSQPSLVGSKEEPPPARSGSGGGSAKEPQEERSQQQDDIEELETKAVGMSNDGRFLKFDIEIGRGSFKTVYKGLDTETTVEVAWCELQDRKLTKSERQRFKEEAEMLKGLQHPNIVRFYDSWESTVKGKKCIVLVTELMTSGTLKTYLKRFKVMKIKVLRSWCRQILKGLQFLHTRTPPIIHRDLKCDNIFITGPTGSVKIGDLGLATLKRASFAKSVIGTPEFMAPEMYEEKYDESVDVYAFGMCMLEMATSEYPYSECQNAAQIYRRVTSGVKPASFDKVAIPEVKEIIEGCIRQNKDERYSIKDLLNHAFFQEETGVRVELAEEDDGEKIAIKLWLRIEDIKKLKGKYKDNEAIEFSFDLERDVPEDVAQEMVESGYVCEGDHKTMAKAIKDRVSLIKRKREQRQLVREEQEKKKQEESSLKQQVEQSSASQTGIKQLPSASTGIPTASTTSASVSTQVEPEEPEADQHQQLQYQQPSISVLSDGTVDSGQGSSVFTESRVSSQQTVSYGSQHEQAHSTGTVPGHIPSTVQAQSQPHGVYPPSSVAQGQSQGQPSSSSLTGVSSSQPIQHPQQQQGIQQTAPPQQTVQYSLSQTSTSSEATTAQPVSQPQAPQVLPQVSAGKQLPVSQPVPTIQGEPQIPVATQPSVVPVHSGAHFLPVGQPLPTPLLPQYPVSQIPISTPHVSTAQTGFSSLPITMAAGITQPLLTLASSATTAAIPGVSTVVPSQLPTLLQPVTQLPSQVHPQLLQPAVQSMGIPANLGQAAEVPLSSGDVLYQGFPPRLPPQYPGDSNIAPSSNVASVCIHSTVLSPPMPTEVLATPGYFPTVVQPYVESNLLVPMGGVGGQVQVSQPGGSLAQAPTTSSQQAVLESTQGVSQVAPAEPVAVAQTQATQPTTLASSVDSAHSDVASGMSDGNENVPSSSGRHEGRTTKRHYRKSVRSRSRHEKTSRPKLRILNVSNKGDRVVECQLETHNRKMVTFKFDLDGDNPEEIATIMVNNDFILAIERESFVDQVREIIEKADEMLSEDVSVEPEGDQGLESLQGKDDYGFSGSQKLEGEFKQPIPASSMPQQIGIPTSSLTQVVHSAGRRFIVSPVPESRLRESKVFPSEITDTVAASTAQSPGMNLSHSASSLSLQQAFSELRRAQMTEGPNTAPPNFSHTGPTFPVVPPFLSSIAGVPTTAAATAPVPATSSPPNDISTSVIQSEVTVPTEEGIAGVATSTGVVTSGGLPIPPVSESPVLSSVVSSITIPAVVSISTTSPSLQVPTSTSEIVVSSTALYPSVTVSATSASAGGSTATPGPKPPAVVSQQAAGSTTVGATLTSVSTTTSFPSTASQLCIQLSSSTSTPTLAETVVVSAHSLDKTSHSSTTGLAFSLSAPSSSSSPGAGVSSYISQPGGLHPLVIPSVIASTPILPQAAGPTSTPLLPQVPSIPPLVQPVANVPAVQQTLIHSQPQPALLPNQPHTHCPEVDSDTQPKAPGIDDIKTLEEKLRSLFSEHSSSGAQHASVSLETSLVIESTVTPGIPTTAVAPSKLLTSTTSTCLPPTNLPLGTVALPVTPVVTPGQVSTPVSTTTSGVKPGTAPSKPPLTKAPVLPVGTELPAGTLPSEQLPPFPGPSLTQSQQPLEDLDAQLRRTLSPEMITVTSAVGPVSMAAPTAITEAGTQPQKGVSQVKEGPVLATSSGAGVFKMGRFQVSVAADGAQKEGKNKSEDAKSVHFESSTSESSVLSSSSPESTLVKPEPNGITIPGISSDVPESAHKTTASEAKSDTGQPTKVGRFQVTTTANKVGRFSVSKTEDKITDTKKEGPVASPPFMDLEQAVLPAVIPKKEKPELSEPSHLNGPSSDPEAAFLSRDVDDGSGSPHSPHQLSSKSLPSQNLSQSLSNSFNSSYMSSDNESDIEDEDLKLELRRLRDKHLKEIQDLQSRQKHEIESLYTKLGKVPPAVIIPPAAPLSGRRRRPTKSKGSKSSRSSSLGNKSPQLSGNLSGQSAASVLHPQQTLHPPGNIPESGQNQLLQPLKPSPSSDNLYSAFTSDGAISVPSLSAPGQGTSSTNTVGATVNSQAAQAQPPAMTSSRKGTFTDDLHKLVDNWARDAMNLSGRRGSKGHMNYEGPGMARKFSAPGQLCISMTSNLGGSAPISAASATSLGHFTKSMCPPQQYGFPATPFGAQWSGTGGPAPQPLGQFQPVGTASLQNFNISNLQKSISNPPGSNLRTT
Chain of Macrophage colony-stimulating factor 1 receptor (Homo sapiens) (P07333 whole entry, the tested form may be a part): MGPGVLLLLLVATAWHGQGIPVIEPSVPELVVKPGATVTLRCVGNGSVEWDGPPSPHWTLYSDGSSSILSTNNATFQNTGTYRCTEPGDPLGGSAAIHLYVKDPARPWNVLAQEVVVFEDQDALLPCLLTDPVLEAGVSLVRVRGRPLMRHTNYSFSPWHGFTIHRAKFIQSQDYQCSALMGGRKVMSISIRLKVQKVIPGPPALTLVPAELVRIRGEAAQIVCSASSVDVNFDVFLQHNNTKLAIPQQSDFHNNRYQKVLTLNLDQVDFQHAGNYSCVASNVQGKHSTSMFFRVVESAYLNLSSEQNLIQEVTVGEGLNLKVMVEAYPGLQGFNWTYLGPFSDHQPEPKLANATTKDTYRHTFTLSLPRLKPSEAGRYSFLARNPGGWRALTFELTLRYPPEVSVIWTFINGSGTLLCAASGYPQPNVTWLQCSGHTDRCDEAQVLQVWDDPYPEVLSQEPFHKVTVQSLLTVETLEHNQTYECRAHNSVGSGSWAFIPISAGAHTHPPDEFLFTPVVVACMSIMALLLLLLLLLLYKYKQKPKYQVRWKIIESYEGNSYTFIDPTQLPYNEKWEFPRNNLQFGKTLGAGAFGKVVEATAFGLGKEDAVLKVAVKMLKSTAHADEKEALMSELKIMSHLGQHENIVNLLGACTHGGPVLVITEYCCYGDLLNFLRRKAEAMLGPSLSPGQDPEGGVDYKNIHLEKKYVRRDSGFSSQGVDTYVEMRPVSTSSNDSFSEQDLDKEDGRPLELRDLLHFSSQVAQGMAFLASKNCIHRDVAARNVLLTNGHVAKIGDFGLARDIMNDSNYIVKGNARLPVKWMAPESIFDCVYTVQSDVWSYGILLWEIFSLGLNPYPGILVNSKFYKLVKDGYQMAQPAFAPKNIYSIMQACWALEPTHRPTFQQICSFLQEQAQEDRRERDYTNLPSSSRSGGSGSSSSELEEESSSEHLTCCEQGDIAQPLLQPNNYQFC
Chain of Interferon-induced, double-stranded RNA-activated protein kinase (Homo sapiens) (P19525 whole entry, the tested form may be a part): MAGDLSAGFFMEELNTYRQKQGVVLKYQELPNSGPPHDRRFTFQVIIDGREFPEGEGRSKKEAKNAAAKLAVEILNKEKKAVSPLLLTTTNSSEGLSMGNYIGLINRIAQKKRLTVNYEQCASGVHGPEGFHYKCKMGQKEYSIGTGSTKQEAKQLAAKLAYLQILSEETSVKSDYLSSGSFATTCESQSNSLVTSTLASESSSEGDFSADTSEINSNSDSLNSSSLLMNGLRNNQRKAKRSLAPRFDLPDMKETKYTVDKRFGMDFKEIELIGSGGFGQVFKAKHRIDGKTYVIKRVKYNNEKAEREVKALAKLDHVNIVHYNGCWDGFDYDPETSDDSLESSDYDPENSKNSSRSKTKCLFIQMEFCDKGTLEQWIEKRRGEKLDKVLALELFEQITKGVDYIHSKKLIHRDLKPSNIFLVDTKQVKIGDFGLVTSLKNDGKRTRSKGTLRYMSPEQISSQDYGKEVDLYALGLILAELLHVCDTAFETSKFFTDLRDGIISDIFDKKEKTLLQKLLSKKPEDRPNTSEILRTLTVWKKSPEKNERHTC

## C=CC(=O)Nc1cc(Nc2ncc(Cl)c(Nc3ccccc3S(=O)(=O)C(C)C)n2)c(OC)cc1N(C)CCN(C)C
[1]
  Activity: 0.05%
[2]
  Activity: 95%
[3]
  Activity: 92%
[4]
  Activity: 77%
[5]
  Activity: 29%
[6]
  Activity: 100%
[7]
  Activity: 32%
[8]
  Activity: 40%
[9]
  Activity: 83%
[10]
  Activity: 100%
[11]
  Activity: 98%
[12]
  Activity: 73%
[13]
  Activity: 66%
[14]
  Activity: 100%
[15]
  Activity: 1.7%
[16]
  Activity: 100%
[17]
  Activity: 66%
